This note sets out measurements from ChEMBL document CHEMBL4823261, “Grincamycins P-T: Rearranged Angucyclines from the Marine Sediment-Derived Streptomyces sp. CNZ-748 Inhibit Cell Lines of the Rare Cancer Pseudomyxoma Peritonei” (J Nat Prod, 2021).

The term IC50 denotes the concentration that inhibits the measured activity by half.

Series [1] is described as follows: Cytotoxicity against human PMP501-1 cells assessed as inhibition of cell proliferation measured after 24 hrs by crystal violet staining assay. The class given is functional, cell-based. The note with it: PMP501-1, 24 h. In outline: (§1)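 PMP-derived lines (ABX023-1, PMP457-2, PMP501-1) and mucinous colonic adenocarcinoma peritoneal metastasis line C09-1. Seeded at 30 000 cells/well in triplicate in Ham's F12 with 10% FBS, L-glutamine, insulin and sodium selenite. Grown 24 h at 37 °C, then treated for 24 h. Controls were DMSO vehicle, 5-fluorouracil and 10% EtOH dead-cell. Cells were stained with 0.2% crystal violet, solubilised in SDS/EtOH and read at OD595.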

Series [2] in a line: Cytotoxicity against human PMP457-2 cells assessed as inhibition of cell proliferation measured after 24 hrs by crystal violet staining assay. It is filed as functional, cell-based. As to conditions: PMP457-2, 24 h. In outline:
as §1

A short description of series [3]: Cytotoxicity against human ABX023-1 cells assessed as inhibition of cell proliferation measured after 24 hrs by crystal violet staining assay. It is filed as functional, cell-based. As to conditions: ABX023-1, 24 h. Summed up: as §1
Series [4] is described as follows: Cytotoxicity against human C09-1 cells assessed as inhibition of cell proliferation measured after 24 hrs by crystal violet staining assay. The class given is functional, cell-based. As to conditions: C09-1, 24 h. In outline:
as §1

Series [5] in a line: Stability of the compound in 0.1% TFA/MeOH solution measured after 12 hrs by LC/MS analysis. It is filed as physicochemical. In outline: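 10 μg aliquots were incubated in 0.1% TFA in MeOH at 30 °C for 12 h, then dried under N2 and redissolved in MeOH. Analysed by UHPLC-DAD-ESI(±)MS on C18 with a water/MeCN gradient containing 0.1% formic acid. Compared against authentic standards run by the same method.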

A value given as a limit tells only on which side of the number the result lay.

Regarding `C[C@@H]1O[C@@H](O[C@H]2CC[C@H](O[C@H]3[C@H](O)C[C@H](c4ccc5c(c4O)C(=O)c4ccc(C[C@@](C)(O)CC(=O)O)c(O)c4C5=O)O[C@@H]3C)O[C@H]2C)C(N)=CC1=O`, the IC50 in series [1] was 12 µM; in series [2], over 100 µM; in series [3] it was 23 µM; in series [4] it was 17 µM.
Take `CSC1=CC(=O)[C@H](C)O[C@H]1O[C@H]1CC[C@H](O[C@H]2[C@H](O)C[C@H](c3ccc4c(c3O)C(=O)c3ccc(C[C@](C)(CC(=O)O)O[C@H]5CC[C@H](O[C@H]6CC[C@H](O)[C@H](C)O6)[C@H](C)O5)c(O)c3C4=O)O[C@@H]2C)O[C@H]1C`: the IC50 in series [1] worked out at 3.9 µM; in series [2] it was 7.8 µM; in series [3] it was 13 µM; in series [4], 61 µM.
For the compound `C[C@@H]1O[C@@H](O[C@H]2[C@H](O)C[C@H](c3ccc4c(c3O)C(=O)c3ccc(C[C@@](C)(O)CC(=O)O)c(O)c3C4=O)O[C@@H]2C)CC[C@@H]1O[C@H]1CC[C@H](O)[C@H](C)O1`, the IC50 was over 100 µM in series [1], 23 µM in series [2], 21 µM in series [3] and 32 µM in series [4].
Take `C[C@@H]1O[C@@H](O[C@H]2[C@H](O)C[C@H](c3ccc4c(c3O)C(=O)c3ccc(C[C@](C)(CC(=O)O)O[C@H]5CC[C@H](O[C@H]6CC[C@H](O)[C@H](C)O6)[C@H](C)O5)c(O)c3C4=O)O[C@@H]2C)CC[C@@H]1O[C@H]1CC[C@H](O)[C@H](C)O1`: the IC50 in series [1] was 18 µM; in series [2] it was 11 µM; in series [3], 45 µM; in series [4], 38 µM.
Take `C[C@@H]1O[C@@H](O[C@H]2[C@H](O)C[C@H](c3ccc4c(c3O)C(=O)c3c(O)cc(C[C@](C)(CC(=O)O)O[C@H]5CC[C@H](O[C@H]6CC[C@H](O)[C@H](C)O6)[C@H](C)O5)c(O)c3C4=O)O[C@@H]2C)CC[C@@H]1O[C@H]1CC[C@H](O)[C@H](C)O1`: the IC50 in series [1] amounted to 2.7 µM; in series [2], 1.9 µM; in series [3], 1.4 µM; in series [4] it was 8.7 µM.
With `C[C@H]1O[C@@H](c2ccc3c(c2O)C(=O)c2ccc(C[C@@](C)(O)CC(=O)O)c(O)c2C3=O)C[C@@H](O)[C@@H]1O`, the IC50 in series [1] was 11 µM; in series [2], 6.7 µM; in series [3], 49 µM; in series [4] it was 42 µM. In addition, in series [5], the Stabilty entry is “Stable”.
For `C[C@@H]1O[C@H]2O[C@@H]3[C@@H](C)O[C@@H](c4ccc5c(c4O)C(=O)c4ccc(C[C@@](C)(O)CC(=O)O)c(O)c4C5=O)C[C@H]3O[C@H]2C[C@@H]1O` the same measures were 23 µM, over 100 µM, 14 µM, 19 µM and “Stable”.
For the compound `C[C@@H]1O[C@@H](O[C@H]2[C@H](O)C[C@H](c3ccc4c(c3O)C(=O)c3ccc(C[C@@](C)(O)CC(=O)O)c(O)c3C4=O)O[C@@H]2C)CC[C@@H]1O`, the IC50 came to 14 µM in series [1], 5.9 µM in series [2], 12 µM in series [3] and 6.6 µM in series [4].
For the compound `C[C@@H]1O[C@@H](O[C@H]2[C@H](O)C[C@H](c3ccc4c(c3O)C(=O)c3c(O)cc(C[C@@](C)(O)CC(=O)O)c(O)c3C4=O)O[C@@H]2C)CC[C@@H]1O[C@H]1CC[C@H](O)[C@H](C)O1`, the IC50 in series [1] amounted to 2.5 µM; in series [2] it was 5.5 µM; in series [3], 4.7 µM; in series [4], 10 µM.
For `O=c1[nH]cc(F)c(=O)[nH]1` [FLUOROURACIL] the same measures were 3.6 µM, 2 µM, 3.4 µM and 4 µM.
